We go through 13 molecules from article PMC9773939 (ACS Omega, 2022).

Where two headings read alike, the source gives them in different places.

Data set [1] has as its system L. infantum promastigotes. Nature of the data set: Nitrite concentration by Griess test, L. infantum promastigote culture. As to conditions: 5 days, 25, 50 and 100 μM. The format is cell-based. The method, boiled down: (§1)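 L. infantum promastigote or T. cruzi epimastigote cultures (5 × 10^6 parasites/well) were incubated 5 days with test compound at 25, 50 and 100 μM, with untreated wells as controls. Supernatants were mixed with 1% sulfanilamide in 50% acetic acid, then after 15 min with 1% N-naphthylethylenediamine in 50% acetic acid, and read at 540 nm. Nitrite (μM) was taken from a sodium nitrite standard curve (detection limit 1.56 μM). Run in triplicate.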

Another data set has as its system T. cruzi epimastigotes. Nature of the data set: Nitrite concentration by Griess test, T. cruzi epimastigote culture. It is filed as cell-based. As to conditions: 5 days, 25, 50 and 100 μM. The method, boiled down:
as §1
In general terms: Nitrite, measured by Griess reagent, commonly stands in for NO production.

Data set [2] deals with promastigotes of L. braziliensis. In words: In vitro growth inhibition of L. braziliensis promastigotes. The following applies: for IC50: read-out: promastigote, IC50 L. braziliensis; for inhibition at 25 µM: read-out: promastigote, PGI (percentage growth inhibition) L. braziliensis. The format is cell-based, Leishmania (V) braziliensis (MHOM/BR/75/M2903).
Data set [3] has as its system promastigotes of L. infantum. Nature of the data set: In vitro growth inhibition of L. infantum promastigotes. The format is cell-based, Leishmania infantum (MHOM MA67I7MAP263). As to conditions: for IC50 / inhibition at 25 µM: Leishmania infantum; for IC50 / promastigote, IC50 L. infantum: 72 h; for IC50: read-out: promastigote, IC50 L. infantum; for inhibition at 25 µM: read-out: promastigote, PGI (percentage growth inhibition) L. infantum; for promastigote, IC50 L. infantum: promastigotes, MTT. The method, boiled down: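 L. infantum MHOM MA67I7MAP263 promastigotes at 2 × 10^6 parasites/mL were exposed to 0.5–25 μM test compound for 72 h at 25 °C. Dilutions came from a 3000 μM DMSO stock, with final DMSO ≤1%. MTT (0.4 mg/mL) was added for 4 h at 37 °C, formazan was dissolved in DMSO and read at 570 nm. Inhibition was calculated against untreated controls. At least three experiments, mean ± SD.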

Data set [4] concerns epimastigotes of T. cruzi. In words: In vitro anti-T. cruzi evaluation on epimastigotes. The format is cell-based, T. cruzi (CL Brener clone). The following applies: for S.I.T.cruzi (selectivity index), column epimastigote, IC50 (μM) T. cruzi (S.I.T.cruzi): CC50 (J774.1A) / IC50 of epimastigotes (T. cruzi); for IC50 / inhibition at 25 µM: Trypanosoma cruzi; for IC50: 120 h, read-out: epimastigote, IC50 T. cruzi; for inhibition at 25 µM: read-out: epimastigote, PGI (percentage growth inhibition) T. cruzi, determined at 25 μM. The method, boiled down: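 Turbidity (A595) was read at day 0 and day 5. PGI was calculated relative to untreated controls, with single-point PGI at 25 μM. IC50 is the concentration […]. At least three experiments.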

Another data set has as its system peritoneal macrophages. In words: Cytotoxicity on primary peritoneal macrophages. The following applies: read-out: peritoneal macrophage, CC50; 48 h, MTT. The format is cell-based, mouse. The gist of the method:
(§2)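 Peritoneal or J774.1A macrophages were grown in DMEM with 10% heat-inactivated FBS, L-glutamine and penicillin/streptomycin. Cells were seeded at 5 × 10^4 cells/well for 24 h at 37 °C, 5% CO2, then given test compound at 10–100 μM (from 25,000 μM DMSO stock) for 48 h. MTT (0.4 mg/mL, 4 h, 37 °C) was dissolved in DMSO and read at 570 nm. Cytotoxicity was expressed relative to negative controls. At least three experiments.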

In the next data set the test system is J774.1A macrophages. Nature of the data set: Cytotoxicity on J774.1A macrophages. The format is cell-based. As to conditions: read-out: J774.1A macrophage, CC50; 48 h, MTT. The gist of the method: as §2
Data set [5] has as its system amastigotes of L. braziliensis. In words: Ex vivo antiamastigote activity of L. braziliensis. The format is cell-based, L. braziliensis (MHOM/BZ/82/M2903). As to conditions: for S.I.Leishmania (selectivity index): CC50 (peritoneal macrophage) / IC50 (amastigotes of L. braziliensis); for IC50: Leishmania braziliensis, 48 h, read-out: amastigote, IC50 L. braziliensis. The method, boiled down:
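L. braziliensis MHOM/BZ/82/M2903 amastigotes were taken from footpad lesions of infected BALB/c mice. Macrophages were removed by brief centrifugation (3000 rpm, 2–3 min). Amastigotes were kept at 37 °C, pH 5.5, in supplemented M199 with 10% FCS. At 2 × 10^6/mL they were exposed to 1.0–50.0 μM test compound (controls 1% DMSO). At 48 h parasites were counted in a Neubauer chamber against untreated controls. S.I. = peritoneal macrophage CC50 / amastigote IC50.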

Data set [6] in a line: Cytotoxicity on primary peritoneal macrophages. It is filed as cell-based, mouse. The following applies: mouse, primary peritoneal macrophages, peritoneal macrophage, CC50, 48 h, MTT. The gist of the method: as §2
Data set [7] in a line: Solubility, qualitative remarks. The following applies: qualitative remark. The format is physicochemical.
Data set [8] relates to epimastigotes of T. cruzi. Nature of the data set: Antifolate activity: IC50 on T. cruzi epimastigotes with and without folic acid. The following applies: presence vs absence of D,L-folic acid. The format is cell-based. The method, boiled down:
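T. cruzi epimastigotes were treated with test compound with or without D,L-folic acid, following the epimastigote turbidimetric viability protocol (120 h, 25 °C, A595). IC50 was determined in each condition and compared.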

The nature of data set [9]: Cytotoxicity on J774.1A macrophages. The format is cell-based. The following applies: mouse, J774.1A macrophages, J774.1A macrophage, CC50, 48 h, MTT. The gist of the method:
as §2

Data set [10] deals with promastigotes of L. infantum. In words: Effect of metal cations on IC50 on L. infantum promastigotes. The format is cell-based. As to conditions: Leishmania parasites, metal cation at 1 μM. The gist of the method: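 L. infantum promastigotes were treated with test compound alone or with a metal cation (Fe3+, Cu2+ or Zn2+) at 1 μM, following the promastigote MTT viability protocol. IC50 was determined with and without the cation and compared.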

In data set [11] the test system is Salmonella typhimurium TA 98 strain. Nature of the data set: Mutagenicity Ames test. The format is cell-based. The following applies: dose 20.0 μg/plate.
The subject of data set [12] is promastigotes of L. infantum. It is filed as cell-based. The following applies: presence vs absence of D,L-folic acid. The method, boiled down: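 L. infantum promastigotes were treated with test compound with or without D,L-folic acid, following the promastigote MTT viability protocol (72 h, 25 °C, formazan read at 570 nm). IC50 was determined in each condition and compared.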

As to `O=c1[nH]c(-c2ccc(Cl)cc2)nc2ccccc12` [2-(4-chlorophenyl)quinazolin-4(3H)-one, reference compound], the “nitrite ion production (Griess test)” value (in data set [1]; in the data set on T. cruzi epimastigotes) was “No production was detected” throughout.

A word on the IC50: it is the concentration needed to halve the response being measured. The CC50 is the concentration at which the toxic effect on the cells reaches its halfway point. As to `NNc1nc(-c2ccccc2)nc2ccccc12` [3a, (Z)-1-(2-phenylquinazolin-4(3H)-ylidene)hydrazine], the IC50 in data set [2] (Leishmania braziliensis) is 4.53 ± 0.23 µM; in data set [3], 12.7 ± 0.74 µM; in data set [4] it was over 25 µM; in [5], 8.26 ± 0.45 µM. In data set [4], the “S.I.T.cruzi (selectivity index), column epimastigote, IC50 (μM) T. cruzi (S.I.T.cruzi)” value (shortened to “S.I.T.cruzi (selectivity index)”) is under 3.6. The CC50 came to 61 ± 2.34 µM in the data set with peritoneal macrophages and 90.2 ± 4.32 µM in the data set with J774.1A macrophages. Moreover, in data set [5], the “S.I.Leishmania (selectivity index)” value came to 7.4.

With `NNc1nc(-c2ccc(F)cc2)nc2ccccc12` [3b, (Z)-1-(2-(4-fluorophenyl)quinazolin-4(3H)-ylidene)hydrazine], the half-maximal inhibitory concentration (IC50) in [2] (Leishmania braziliensis) came out at 3.85 ± 0.17 µM; in data set [3], 5.01 ± 0.31 µM; in data set [4] it was 17.9 ± 1.21 µM; in [5] it was 7.41 ± 0.39 µM. Also, the “S.I.T.cruzi (selectivity index)” value in data set [4] is over 6.7. Further, the CC50 at 48 h in [6] was over 100 µM. In [7], the solubility in culture entry was “appreciable solubility”.

As for `NNc1nc(-c2ccc(Br)cc2)nc2ccccc12` [3d, (Z)-1-(2-(4-bromophenyl)quinazolin-4(3H)-ylidene)hydrazine], the IC50 in data set [2] (Leishmania braziliensis) amounted to 6.2 ± 0.38 µM; in data set [3], 2.13 ± 0.12 µM; in data set [4], 14.3 ± 0.87 µM; in data set [5], 12.7 ± 0.78 µM. Also, in data set [4], the “S.I.T.cruzi (selectivity index)” value was 5.5. The values for the CC50 with peritoneal macrophages and in the data set on J774.1A macrophages were 78 ± 3.89 µM and 78.6 ± 3.99 µM, respectively. Besides, in data set [5], the “S.I.Leishmania (selectivity index)” value is listed as 6.2. In data set [8], the “change of IC50 on addition of folic acid (FA)” value (shortened to “change of IC50 … (FA)”) is given as “Increasing IC50 values by about twofold”.

Consider `Cc1ccc(-c2nc3ccccc3/c(=N/N)[nH]2)cc1` [3e, (Z)-1-(2-(4-Methylphenyl)quinazolin-4(3H)-ylidene)hydrazine], for which the IC50 in data set [2] (Leishmania braziliensis) is 10.1 ± 0.48 µM; in data set [3], 1.2 ± 0.08 µM; in data set [4], 18 ± 1.11 µM; in [5], 14 ± 0.89 µM. Further, the “S.I.T.cruzi (selectivity index)” value in [4] is recorded as 6.4. In addition, the CC50 at 48 h in data set [6] came out at 84.8 ± 3.67 µM; in data set [9] it was 115 ± 5.43 µM. In addition, the “S.I.Leishmania (selectivity index)” value in [5] is listed as 6.1. Besides, in [8], the “change of IC50 … (FA)” value is on record as “Increasing IC50 values by about twofold”. Also, the “change of IC50 in the presence of Cu2+” value in [10] is “increase in IC50 values”.

As to `NNc1nc(-c2cccc(Cl)c2)nc2ccccc12` [3f, (Z)-1-(2-(3-chlorophenyl)quinazolin-4(3H)-ylidene)hydrazine], the 50% inhibitory concentration (IC50) in data set [2] (Leishmania braziliensis) is 5.63 ± 0.36 µM; in [3] it was 4.55 ± 0.29 µM; in data set [4], over 25 µM; in [5], 8.43 ± 0.51 µM. For the same molecule, the “S.I.T.cruzi (selectivity index)” value in data set [4] is “no active”. Moreover, the 50% cytotoxic concentration (CC50) at 48 h in [6] was over 100 µM. Besides, the CC50 with J774.1A macrophages was over 120 µM. In addition, in data set [7], the solubility in culture result was “appreciable solubility”.

As a reminder, the inhibition is the relative decrease from the control value, in per cent. As for `N/N=c1\[nH]c(-c2cccc(Br)c2)nc2ccccc12` [3g, (Z)-1-(2-(3-bromophenyl)quinazolin-4(3H)-ylidene)hydrazine], the IC50 in data set [2] (Leishmania braziliensis) is over 25 µM; in data set [3] it was 21.1 ± 1.21 µM; in data set [4], over 25 µM. In addition, the inhibition at 25 µM in data set [2] (Leishmania braziliensis) is 27.3%.

As to `COc1cccc(-c2nc3ccccc3/c(=N/N)[nH]2)c1` [3h, (Z)-1-(2-(3-Methoxyphenyl)quinazolin-4(3H)-ylidene)hydrazine], the IC50 in data set [2] (Leishmania braziliensis) was 12.2 ± 0.76 µM; in [3], over 25 µM; in data set [4], over 25 µM. In addition, the inhibition at 25 µM in data set [3] was 47.2%; in data set [4], 10.1%. The “promastigote, IC50 L. infantum” value in [3] was “inactive”.

`COc1ccccc1-c1nc2ccccc2/c(=N/N)[nH]1` [3i, (Z)-1-(2-(2-Methoxyphenyl)quinazolin-4(3H)-ylidene)hydrazine]: in data set [2] (Leishmania braziliensis), the IC50 was over 25 µM and the inhibition at 25 µM was found to be 49.2%. For the same molecule, the “promastigote, IC50 L. braziliensis” value in data set [2] (promastigotes) is given as “did not show activity”. In [3], the IC50 was over 25 µM; the inhibition at 25 µM was 28.3%; the “promastigote, IC50 L. infantum” value is recorded as “did not show activity”. In data set [4], the 50% inhibitory concentration (IC50) was over 25 µM and the inhibition at 25 µM was 11.9%. For the same molecule, in data set [7], the solubility entry was “poor solubilities”.

As to `N/N=c1\[nH]c(-c2ccco2)nc2ccccc12` [3k], the values for the IC50 in data set [2] (Leishmania braziliensis), in data set [3] and in [4] were over 25 µM, 14 ± 0.91 µM and over 25 µM, respectively. For the same molecule, the inhibition at 25 µM stood at 46.6% in [2] (Leishmania braziliensis) and 8.56% in [4].

`Nc1ccc([N+](=O)[O-])cc1N` [NPD, 4-nitro-o-phenylenediamine, reference compound] gave a revertants number in data set [11] of 394.0 ± 10.

Turning to `CNC[C@H](O)[C@@H](O)[C@H](O)[C@H](O)CO.[O]=[Sb](=[O])[OH]` [glucantime, reference compound], the IC50 in data set [2] (promastigotes) stood at 32 ± 1.78 µM. Further, the CC50 in the data set on peritoneal macrophages is 138 ± 10.1 µM. The “S.I.Leishmania (selectivity index)” value in [5] turned out to be 11.3.

`CCCCCCCCCCCCCCCCOP(=O)([O-])OCC[N+](C)(C)C` [miltefosine, reference compound]: the IC50 worked out at 8.78 ± 0.41 µM in [2] (Leishmania braziliensis), 10.6 ± 0.46 µM in data set [3] and 21.2 ± 1.13 µM in [5]. Further, the CC50 at 48 h in data set [6] turned out to be 67.8 ± 3.11 µM; in [9], 72.3 ± 3.45 µM. Besides, the “S.I.Leishmania (selectivity index)” value in data set [5] was 3.2. For the same molecule, the “change of IC50 … (FA)” value in [12] was “not affected”.
